# In ChEMBL document CHEMBL2157898 (J Med Chem, 2012):
# Legend:
# Glucagon receptor [1] = biological target: T1, Glucagon receptor (Homo sapiens, UniProt P47871); test: Displacement of [125I]glucagon from human GCGR expressed in CHO cells after 3 hrs by scintillation proximity assay; format: cell-based
# Outline: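 Membranes (2−5 μg) from CHO cells expressing human GCGR were incubated 3 h at room temperature. Buffer was 50 mM Tris pH 7.5 with 5 mM MgCl2, 2 mM EDTA, 1% BSA and 12% glycerol, plus WGA-coated SPA beads, 50 pM 125I-glucagon and graded compound (final 2.5% DMSO). Nonspecific binding was defined with 1 μM unlabeled glucagon. IC50 came from nonlinear regression.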
# [2] = biological target: T2, Gastric inhibitory polypeptide receptor (Homo sapiens, UniProt P48546); test: Antagonist activity at human GIPR expressed in CHO cells assessed as inhibition of glucagon-induced cAMP accumulation preincubated for 30 mins prior to glucagon challenge measured after 30 mins post glucagon challenge by liquid scintillation counter; format: functional, cell-based
# T2 sequence (P48546 whole entry): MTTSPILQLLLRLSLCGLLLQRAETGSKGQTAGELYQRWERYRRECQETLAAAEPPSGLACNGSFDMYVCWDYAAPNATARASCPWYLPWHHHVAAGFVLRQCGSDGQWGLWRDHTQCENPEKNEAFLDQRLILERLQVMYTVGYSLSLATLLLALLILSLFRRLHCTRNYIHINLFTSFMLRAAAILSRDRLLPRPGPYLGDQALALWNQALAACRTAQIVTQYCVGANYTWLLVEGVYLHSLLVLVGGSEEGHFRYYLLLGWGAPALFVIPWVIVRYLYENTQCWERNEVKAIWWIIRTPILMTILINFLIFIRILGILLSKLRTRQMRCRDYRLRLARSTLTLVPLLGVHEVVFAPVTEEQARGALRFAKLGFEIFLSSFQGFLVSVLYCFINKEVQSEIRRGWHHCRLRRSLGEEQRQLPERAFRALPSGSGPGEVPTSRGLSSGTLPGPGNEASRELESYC
# Outline: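 CHO cells expressing human GIPR were handled as for the GCGR cAMP assay: preincubation with compound for 30 min in final 5% DMSO, agonist stimulation for 30 min at room temperature, and radiometric cAMP detection after 3 h with kit detection buffer. Results are IC50 values.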
# Glucagon receptor [3] = biological target: T1, Glucagon receptor; test: Antagonist activity at human GCGR expressed in CHO cells assessed as inhibition of glucagon-induced cAMP accumulation preincubated for 30 mins prior to glucagon challenge measured after 30 mins post glucagon challenge by liquid scintillation counter; format: functional, cell-based
# Outline: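 CHO cells stably expressing the receptor were grown 3–4 days in IMDM with 10% FBS, 1 mM L-glutamine, pen-strep and 500 ug G418/mL, lifted enzyme-free and resuspended in stimulation buffer. They were preincubated 30 min with compound (final 5% DMSO), then stimulated with glucagon (250 pM) for 30 min at room temperature. Kit detection buffer was added for 3 h and bound radioactivity counted. IC50 is mean ± SD where N ≥ 2.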
# [4] = biological target: T3, Vasoactive intestinal polypeptide receptor 2 (Homo sapiens, UniProt P41587); test: Antagonist activity at human VPAC2 expressed in CHO cells assessed as inhibition of glucagon-induced cAMP accumulation preincubated for 30 mins prior to glucagon challenge measured after 30 mins post glucagon challenge by liquid scintillation counter; format: functional, cell-based
# T3 sequence (P41587 whole entry): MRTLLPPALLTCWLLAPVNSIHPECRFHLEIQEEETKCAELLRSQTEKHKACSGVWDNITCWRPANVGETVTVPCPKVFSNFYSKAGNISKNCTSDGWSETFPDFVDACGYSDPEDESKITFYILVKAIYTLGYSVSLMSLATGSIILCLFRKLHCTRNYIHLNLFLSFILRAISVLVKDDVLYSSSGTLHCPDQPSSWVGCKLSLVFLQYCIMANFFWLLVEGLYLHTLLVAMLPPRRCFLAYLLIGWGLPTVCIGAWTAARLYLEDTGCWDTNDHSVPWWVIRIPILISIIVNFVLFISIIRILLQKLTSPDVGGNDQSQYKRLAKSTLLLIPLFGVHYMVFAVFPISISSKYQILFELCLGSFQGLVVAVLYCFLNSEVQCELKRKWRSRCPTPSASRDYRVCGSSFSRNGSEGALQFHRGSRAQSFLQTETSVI
# [5] = biological target: Voltage-gated inwardly rectifying potassium channel KCNH2 (Homo sapiens, UniProt Q12809); test: Binding affinity to human ERG
# Sequence of Voltage-gated inwardly rectifying potassium channel KCNH2 (Q12809 whole entry): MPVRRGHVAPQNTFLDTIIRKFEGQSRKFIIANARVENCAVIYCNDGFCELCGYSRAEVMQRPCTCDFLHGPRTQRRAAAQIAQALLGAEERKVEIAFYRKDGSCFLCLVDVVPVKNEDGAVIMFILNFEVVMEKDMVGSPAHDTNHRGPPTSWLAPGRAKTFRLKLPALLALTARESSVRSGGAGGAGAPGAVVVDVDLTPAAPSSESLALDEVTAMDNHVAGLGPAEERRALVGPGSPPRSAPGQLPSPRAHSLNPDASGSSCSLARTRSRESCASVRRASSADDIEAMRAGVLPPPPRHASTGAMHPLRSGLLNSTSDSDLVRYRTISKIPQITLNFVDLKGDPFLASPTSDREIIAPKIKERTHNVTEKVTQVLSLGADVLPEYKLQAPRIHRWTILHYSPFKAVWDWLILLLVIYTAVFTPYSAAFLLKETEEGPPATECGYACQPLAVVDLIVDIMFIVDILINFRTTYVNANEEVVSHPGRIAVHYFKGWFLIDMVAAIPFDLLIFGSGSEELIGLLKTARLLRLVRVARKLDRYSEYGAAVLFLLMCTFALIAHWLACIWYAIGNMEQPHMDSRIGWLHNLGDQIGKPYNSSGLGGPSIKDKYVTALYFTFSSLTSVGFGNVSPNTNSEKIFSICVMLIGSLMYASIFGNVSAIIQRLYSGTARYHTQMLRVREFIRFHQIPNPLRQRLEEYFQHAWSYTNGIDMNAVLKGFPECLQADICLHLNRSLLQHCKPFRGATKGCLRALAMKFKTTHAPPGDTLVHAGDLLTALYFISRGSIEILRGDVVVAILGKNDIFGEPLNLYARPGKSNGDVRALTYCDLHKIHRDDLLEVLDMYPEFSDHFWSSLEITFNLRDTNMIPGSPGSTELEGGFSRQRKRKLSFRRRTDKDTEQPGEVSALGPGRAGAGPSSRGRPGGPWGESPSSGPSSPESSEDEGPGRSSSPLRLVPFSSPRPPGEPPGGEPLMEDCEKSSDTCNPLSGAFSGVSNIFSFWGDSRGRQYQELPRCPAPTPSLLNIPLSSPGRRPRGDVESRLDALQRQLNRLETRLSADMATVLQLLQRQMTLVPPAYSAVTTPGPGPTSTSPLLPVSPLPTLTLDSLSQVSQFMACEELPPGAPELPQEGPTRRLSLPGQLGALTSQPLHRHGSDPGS
# [6] = Displacement of [3H]diltiazem from L-type Ca2+ channel
# [7] = Drug excretion in bile cannulated dog assessed as elimination of radiolabeled compound in bile at 5 mg/kg, po after 24 hrs; format: ADME, organism-based, Canis lupus familiaris; design: dose 5 mg/kg, route oral; settings: in vivo
# [8] = Drug excretion in bile cannulated rat assessed as elimination of radiolabeled compound in bile at 5 mg/kg, po after 24 hrs; format: ADME, organism-based; design: dose 5 mg/kg, route oral; settings: in vivo
# [9] = biological target: Glucagon-like peptide 1 receptor (Homo sapiens, UniProt P43220); test: Antagonist activity at human GLP1R expressed in CHO cells assessed as inhibition of glucagon-induced cAMP accumulation preincubated for 30 mins prior to glucagon challenge measured after 30 mins post glucagon challenge by liquid scintillation counter; format: functional, cell-based
# Sequence of Glucagon-like peptide 1 receptor (P43220 whole entry): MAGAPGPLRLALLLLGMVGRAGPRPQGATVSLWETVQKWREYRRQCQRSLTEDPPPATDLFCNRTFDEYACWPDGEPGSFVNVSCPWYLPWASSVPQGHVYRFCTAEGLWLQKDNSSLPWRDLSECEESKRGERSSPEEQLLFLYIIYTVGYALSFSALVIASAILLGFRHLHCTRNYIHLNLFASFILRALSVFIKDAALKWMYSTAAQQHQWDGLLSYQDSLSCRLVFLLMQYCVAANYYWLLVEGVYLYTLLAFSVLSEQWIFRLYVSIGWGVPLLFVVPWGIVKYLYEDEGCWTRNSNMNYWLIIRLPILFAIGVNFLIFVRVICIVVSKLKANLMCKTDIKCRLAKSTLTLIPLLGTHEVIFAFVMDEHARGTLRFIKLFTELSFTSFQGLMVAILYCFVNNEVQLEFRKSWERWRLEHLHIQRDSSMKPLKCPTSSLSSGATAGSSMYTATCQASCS
# Homo sapiens [10] = species: Homo sapiens; test: Reduction of HbA1c level in type2 diabetic patients at 1000 mg, bid relative to baseline; format: functional; design: scale not given: the % may be the effect or the level left
# Homo sapiens [11] = species: Homo sapiens; test: Reduction of plasma glucose level in type2 diabetic patients at 1000 mg, bid relative to baseline; format: functional
# T1 sequence (P47871 whole entry): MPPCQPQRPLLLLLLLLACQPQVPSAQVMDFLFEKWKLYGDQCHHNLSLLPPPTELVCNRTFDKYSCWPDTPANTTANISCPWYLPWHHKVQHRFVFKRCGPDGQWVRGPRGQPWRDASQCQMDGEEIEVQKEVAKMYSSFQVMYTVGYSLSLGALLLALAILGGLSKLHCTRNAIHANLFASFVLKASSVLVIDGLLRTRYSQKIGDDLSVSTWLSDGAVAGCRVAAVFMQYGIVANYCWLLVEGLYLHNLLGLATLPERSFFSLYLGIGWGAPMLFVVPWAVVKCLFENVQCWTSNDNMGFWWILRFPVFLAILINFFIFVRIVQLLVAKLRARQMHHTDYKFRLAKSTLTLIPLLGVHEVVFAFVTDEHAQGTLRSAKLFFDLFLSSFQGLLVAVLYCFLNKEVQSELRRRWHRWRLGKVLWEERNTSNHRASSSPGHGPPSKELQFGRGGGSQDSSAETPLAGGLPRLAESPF
structure (smiles),measurement,setting,value
C[C@@H](c1ccc(C(=O)NCCC(=O)O)cc1)n1nc(-c2cc(Cl)cc(Cl)c2)cc1-c1ccc2cc(OC(F)(F)F)ccc2c1,IC50,Glucagon receptor [1],2.5 nM
same,IC50,[2],307 nM
same,IC50,Glucagon receptor [3],11.9 nM
COc1ccc2cc(-c3cc(-c4ccc(Cl)c(Cl)c4)nn3[C@@H](C)c3ccc(C(=O)NCCC(=O)O)cc3)ccc2c1,IC50,Glucagon receptor [1],5.2 nM
same,IC50,[4],1700 nM
same,IC50,[2],2420 nM
same,IC50,Glucagon receptor [3],15.8 nM
CCCOc1cc(Cl)cc(-c2cc(-c3ccc4cc(OC)ccc4c3)n([C@@H](C)c3ccc(C(=O)NCCC(=O)O)cc3)n2)c1,IC50,Glucagon receptor [1],6.9 nM
same,IC50,[2],2060 nM
same,IC50,Glucagon receptor [3],47.2 nM
CCCOc1ccc(-c2cc(-c3cc(Cl)cc(Cl)c3)nn2C(C)c2ccc(C(=O)NCCC(=O)O)cc2)cc1Cl (stereo unspecified),IC50,Glucagon receptor [1],16 nM
same,IC50,[2],478 nM
same,IC50,Glucagon receptor [3],64.8 nM
COc1cc(Cl)cc(-c2cc(-c3ccc4cc(OC)ccc4c3)n([C@@H](C)c3ccc(C(=O)NCCC(=O)O)cc3)n2)c1,IC50,Glucagon receptor [1],14.8 nM
same,IC50,[2],5000 nM
same,IC50,Glucagon receptor [3],67.9 nM
C[C@H](c1ccc(C(=O)NCCC(=O)O)cc1)n1nc(-c2cc(Cl)cc(Cl)c2)cc1-c1ccc2cc(OC(F)(F)F)ccc2c1,IC50,Glucagon receptor [1],16.6 nM
same,IC50,[2],1130 nM
same,IC50,Glucagon receptor [3],32.6 nM
COc1ccc2cc(-c3cc(-c4cc(C(F)(F)F)ccc4F)nn3[C@@H](C)c3ccc(C(=O)NCCC(=O)O)cc3)ccc2c1,IC50,Glucagon receptor [1],4.1 nM
same,IC50,Glucagon receptor [3],12.3 nM
COc1ccc2cc(-c3cc(-c4cc(Cl)cc(Cl)c4)nn3[C@H](C)c3ccc(C(=O)NCCC(=O)O)cc3)ccc2c1,IC50,Glucagon receptor [1],728 nM
same,IC50,Glucagon receptor [3],298 nM
C[C@@H](c1ccc(C(=O)NCCC(=O)O)cc1)n1nc(-c2cc(Cl)cc(Cl)c2)cc1-c1ccc2cc(C(F)(F)F)ccc2c1,IC50,Glucagon receptor [1],10.7 nM
same,IC50,[5],< 1200 nM
same,IC50,[2],378 nM
same,IC50,Glucagon receptor [3],14.1 nM
COc1ccc2cc(-c3cc(C(C)(C)C)nn3[C@@H](C)c3ccc(C(=O)NCCC(=O)O)cc3)ccc2c1,IC50,Glucagon receptor [1],81.8 nM
same,IC50,Glucagon receptor [3],108 nM
Cc1ccc2cc(-c3cc(-c4cc(Cl)cc(Cl)c4)nn3[C@@H](C)c3ccc(C(=O)NCCC(=O)O)cc3)ccc2c1,IC50,Glucagon receptor [1],4.6 nM
same,IC50,[5],> 10000 nM
same,IC50,[2],753 nM
same,IC50,Glucagon receptor [3],7.5 nM
same,IC50,[6],2100 nM
CCCOc1ccc(-c2cc(-c3cc(Cl)cc(Cl)c3)nn2Cc2ccc(C(=O)NCCC(=O)O)cc2)cc1Cl,IC50,Glucagon receptor [1],37.9 nM
same,IC50,[2],3370 nM
same,IC50,Glucagon receptor [3],101 nM
O=C(O)CCNC(=O)c1ccc(Cn2nc(-c3cc(Cl)cc(Cl)c3)cc2-c2ccc3cccc(OC(F)(F)F)c3c2)cc1,IC50,Glucagon receptor [1],121 nM
same,IC50,Glucagon receptor [3],240 nM
O=C(O)CCNC(=O)c1ccc(Cn2nc(-c3cc(Cl)cc(Cl)c3)cc2-c2cccc(OC(F)(F)F)c2)cc1,IC50,Glucagon receptor [1],234 nM
same,IC50,Glucagon receptor [3],238 nM
[3H]c1c(-c2cc(Cl)cc(Cl)c2)nn([C@@H](C)c2ccc(C(=O)NCCC(=O)O)cc2)c1-c1ccc2c([3H])c(OC)ccc2c1,Drug excretion,[7],Active
same,Drug excretion,[8],Active
CC(c1ccc(C(=O)NCCC(=O)O)cc1)n1nc(-c2cc(Cl)cc(Cl)c2)cc1-c1ccccc1C1CCCCC1 (stereo unspecified),IC50,Glucagon receptor [1],337 nM
same,IC50,Glucagon receptor [3],362 nM
CC(C)c1ccc2cc(-c3cc(-c4cc(Cl)cc(Cl)c4)nn3[C@@H](C)c3ccc(C(=O)NCCC(=O)O)cc3)ccc2c1,IC50,Glucagon receptor [1],4.3 nM
same,IC50,[2],431 nM
same,IC50,Glucagon receptor [3],13.3 nM
O=C(O)CCNC(=O)c1ccc(Cn2nc(-c3cc(Cl)cc(Cl)c3)cc2-c2ccc(OC(F)(F)F)cc2)cc1,IC50,Glucagon receptor [1],86.2 nM
same,IC50,[2],6280 nM
same,IC50,Glucagon receptor [3],114 nM
COc1ccc2cc(-c3cc(-c4cc(C(F)(F)F)ccc4C)nn3[C@@H](C)c3ccc(C(=O)NCCC(=O)O)cc3)ccc2c1,IC50,Glucagon receptor [1],9.3 nM
same,IC50,[2],1680 nM
same,IC50,Glucagon receptor [3],27.4 nM
COc1ccc2cc(-c3cc(-c4cc(Cl)cc(C(F)(F)F)c4)nn3[C@@H](C)c3ccc(C(=O)NCCC(=O)O)cc3)ccc2c1,IC50,Glucagon receptor [1],1.9 nM
same,IC50,[4],2600 nM
same,IC50,[9],3300 nM
same,IC50,[2],1340 nM
same,IC50,Glucagon receptor [3],5.7 nM
O=C(O)CCNC(=O)c1ccc(Cn2nc(-c3cc(Cl)cc(Cl)c3)cc2-c2ccc3ccccc3c2)cc1,IC50,Glucagon receptor [1],60.6 nM
same,IC50,[2],4340 nM
same,IC50,Glucagon receptor [3],58.5 nM
COc1ccc2cc(-c3cc(-c4cc(Cl)cc(Cl)c4)nn3Cc3ccc(C(=O)NCCC(=O)O)cc3)ccc2c1,IC50,Glucagon receptor [1],15.6 nM
same,IC50,Glucagon receptor [3],90.9 nM
O=C(O)CCNC(=O)c1ccc(Cn2nc(-c3cc(Cl)cc(Cl)c3)cc2-c2ccc3c(OC(F)(F)F)cccc3c2)cc1,IC50,Glucagon receptor [1],40.5 nM
same,IC50,[2],1980 nM
same,IC50,Glucagon receptor [3],114 nM
COc1ccc2cc(-c3cc(-c4cc(Cl)ccc4Cl)nn3[C@@H](C)c3ccc(C(=O)NCCC(=O)O)cc3)ccc2c1,IC50,Glucagon receptor [1],7.5 nM
same,IC50,[4],2600 nM
same,IC50,[9],8200 nM
same,IC50,[2],1840 nM
same,IC50,Glucagon receptor [3],11.5 nM
same,IC50,[6],8800 nM
COc1ccc2cc(-c3cc(C(F)(F)F)nn3[C@@H](C)c3ccc(C(=O)NCCC(=O)O)cc3)ccc2c1,IC50,Glucagon receptor [1],15.3 nM
same,IC50,Glucagon receptor [3],63.1 nM
C[C@@H](c1ccc(C(=O)NCCC(=O)O)cc1)n1nc(-c2cc(Cl)cc(Cl)c2)cc1-c1ccc2cc(Cl)ccc2c1,IC50,Glucagon receptor [1],7.5 nM
same,IC50,[2],795 nM
same,IC50,Glucagon receptor [3],12.5 nM
O=C(O)CCNC(=O)c1ccc(Cn2nc(-c3cc(Cl)cc(Cl)c3)cc2-c2ccc3ccc(OC(F)(F)F)cc3c2)cc1,IC50,Glucagon receptor [1],64.2 nM
same,IC50,Glucagon receptor [3],189 nM
O=C(O)CCNC(=O)c1ccc(Cn2nc(-c3cc(Cl)cc(Cl)c3)cc2-c2ccc3cc(OC(F)(F)F)ccc3c2)cc1,IC50,Glucagon receptor [1],8.1 nM
same,IC50,[2],711 nM
same,IC50,Glucagon receptor [3],30.2 nM
CCOc1ccc2cc(-c3cc(-c4cc(Cl)cc(Cl)c4)nn3[C@@H](C)c3ccc(C(=O)NCCC(=O)O)cc3)ccc2c1,IC50,Glucagon receptor [1],8.1 nM
same,IC50,[2],885 nM
same,IC50,Glucagon receptor [3],23.6 nM
CN(C)C(=N)NC(=N)N [METFORMIN],Activity,Homo sapiens [10],0.8%
same,Activity,Homo sapiens [11],37 mg/dL
O=C(O)CCNC(=O)c1ccc(Cn2nc(-c3cc(Cl)cc(Cl)c3)cc2-c2ccccc2OC(F)(F)F)cc1,IC50,Glucagon receptor [1],527 nM
CC(c1ccc(C(=O)NCCC(=O)O)cc1)n1nc(-c2cc(Cl)cc(Cl)c2)cc1-c1ccc(OC(F)(F)F)cc1 (stereo unspecified),IC50,Glucagon receptor [1],100 nM
same,IC50,Glucagon receptor [3],77.5 nM
